The results in this text go back to PubChem BioAssay AID1800 (The Scripps Research Institute Molecular Screening Center, 2009).

Out of some 290,000 compounds screened, about 1,600 (0.55%) were called active. What follows is part of a selection rich in actives, with near analogues and random picks from the rest. A number with no mark means an inactive call.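 Rule for the calls: active = inhibition above the mean of all tested compounds plus 3 SD, set per campaign (cut at about 35% in these data); inactive = the rest.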

As usually defined, the inhibition is the relative decrease from the control value, in per cent.

For this test, the system named is Hepatitis C virus NS3 helicase. The test can be described thus: HCV NS3 DNA unwinding blockers – biochemical, Cy5 molecular beacon fluorescence, primary screen (AID 1800).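 Note: 0% = DMSO wells and 100% = thioflavine S control wells.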 To be noted: at 10.9 µM, hits give high values. A digest of the protocol: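 Compound dosing – single dose, 10.9 µM nominal final, DMSO 0.8% final · System – NS3 helicase fragment of HCV · Buffer or medium – MOPS pH 6.5, MgCl2, DTT, Tween20, BSA · Signal – Cy5 beacon fluorescence read at start and 1 h · Also added – annealed dual-labelled DNA beacon duplex, ATP-started · Schedule – 1 h at 25 °C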
As to `CC1(C)Cc2c(C#N)c(N3CCNCC3)nc(-c3ccco3)c2CS1`, the inhibition was -44.9%.

For the compound `CN(C)CCCN=Cc1c(O)n(Cc2ccco2)c(=O)[nH]c1=O`, the inhibition was 16.9%.

`CC(C)n1c(=O)c(C=Nc2ccc(Br)cc2)c(O)n(Cc2ccco2)c1=O`: the inhibition was 45.5% (active).

`Cc1ccc(C2CN(C)CC2C(=O)c2ccc(F)cc2)cc1` (stereo not given): the inhibition was -2.19%.

For the compound `COc1cccc(N2C(=O)NC(=O)/C(=C\c3cn(C)c4ccccc34)C2=O)c1`, the inhibition is -1.98%.

On to `O=C(CN1CCCC1=O)NCCc1ccccc1`, for which the inhibition was 0.89%.

Regarding `COc1cc2nc(N3CCN(C(=O)[C@@H]4CCCO4)CC3)nc(N)c2cc1OC`, the inhibition is -0.76%.

Consider `CN(C)CCN(CC1CCCN(Cc2ccccc2F)C1)C(=O)Cc1ccc(F)c(F)c1` (stereo not given), for which the inhibition was -18.8%.

`Cc1cc(C)cc(NC(=S)NC2CC3CCCC(C2)N3Cc2cccs2)c1` (stereo not given): the inhibition is -48.3%.

As for `COc1ccc(N2C(=O)/C(=C/c3ccco3)C(=O)NC2=S)cc1`, the inhibition was 58.9% (active).

As to `COc1ccc(CN2C(=O)NC(=O)/C(=C\c3ccc(OC)c(OC)c3OC)C2=O)cc1`, the inhibition is 21.5%.

In the case of `O=C1CC(=O)N(Cc2ccccc2)C(=O)N1CCCCCCN1C(=O)CC(=O)N(Cc2ccccc2)C1=O`, the inhibition is 41.5% (active).

As for `Cc1ccc(S(=O)(=O)N(C)c2ccc(C(=O)NCC3(N(C)C)CCCCC3)cc2)cc1`, the inhibition is -37.1%.

With `CC(C)(C)c1ccc(CN2C(=O)CN=C(c3ccccc3)c3ccccc32)cc1`, the inhibition is 14.7%.

As for `CCN(CC)C(=O)Oc1ccc(NC(=O)N2CCOCC2)cc1`, the inhibition is 4.52%.
